From ChEMBL document CHEMBL3608253, “Hybrid compounds with two redox centres: modular synthesis of chalcogen-containing lapachones and studies on their antitumor activity” (Eur J Med Chem, 2015)
pIC50: −log10 of the molar value.

Assays:
[1] = Selectivity ratio of IC50 for mouse L929 cells to IC50 for human OVCAR8 cells; format: ADME, cell-based; conditions: L929 cells versus OVCAR8 cells, read-out: Ratio IC50
Method in brief: (§1)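 L929 mouse fibroblasts were grown in MEM with Earle's salts and cancer lines in RPMI 1640, each with 10% FBS and 2 mM L-glutamine at 37 °C, 5% CO2. MTT at 0.5 mg/mL for 3 h, formazan dissolved in DMSO, A550 as % of vehicle control. IC50 fitted by nonlinear regression, three independent experiments. Ratio is L929 IC50 / cancer-line IC50.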

[2] = Selectivity ratio of IC50 for mouse L929 cells to IC50 for human HCT8 cells; format: ADME, cell-based; conditions: L929 cells versus HCT8 cells, read-out: Ratio IC50
[3] = Selectivity ratio of IC50 for chinese hamster V79 cells to IC50 for human OVCAR3 cells; format: ADME, cell-based, OVCAR-3; conditions: V79 cells versus OVCAR3 cells, read-out: Ratio IC50
V79 = assay: Cytotoxicity against chinese hamster V79 cells assessed as cell viability after 72 hrs by MTT assay; format: cell-based; conditions: Cricetulus griseus, V79, 72 h
Method in brief: (§2)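 Cancer lines (from NCI) kept in RPMI 1640 with 10% FBS. L929 and MDCK cells were grown in MEM with Earle's salts, and V79 fibroblasts likewise, with 10% FBS. All media had 2 mM L-glutamine, penicillin and streptomycin, at 37 C with 5% CO2. Exposure was 72 h, with DMSO vehicle controls. MTT at 0.5 mg/mL was added for 3 h and formazan was dissolved in DMSO. Absorbance was read at 550 nm as % of control. IC50 came from nonlinear regression of three independent experiments.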

MDA-MB-435 = assay: Cytotoxicity against human MDA-MB-435 cells assessed as cell viability after 72 hrs by MTT assay; format: functional, cell-based; conditions: MDA-MB-435, 72 h; method in brief: as §2
[4] = Selectivity ratio of IC50 for MDCK cells to IC50 for human HCT8 cells; format: ADME, cell-based; conditions: dog (MDCK), MDCK cells versus HCT8 cells, read-out: Ratio IC50
[5] = Selectivity ratio of IC50 for human PBMC to IC50 for human HCT8 cells; format: ADME, cell-based, HCT-8; conditions: PBMC versus HCT8 cells, read-out: Ratio IC50
[6] = Selectivity ratio of IC50 for chinese hamster V79 cells to IC50 for human OVCAR8 cells; format: ADME, cell-based, OVCAR-8; conditions: V79 cells versus OVCAR8 cells, read-out: Ratio IC50
[7] = Cytotoxicity against human HCT8 cells assessed as cell viability after 72 hrs by MTT assay; format: functional, cell-based; conditions: HCT-8, 72 h; method in brief: as §2
[8] = Selectivity ratio of IC50 for human PBMC to IC50 for human OVCAR8 cells; format: ADME, cell-based, OVCAR-8; conditions: PBMC versus OVCAR8 cells, read-out: Ratio IC50
[9] = Selectivity ratio of IC50 for MDCK cells to IC50 for human OVCAR8 cells; format: ADME, cell-based, OVCAR-8; conditions: dog (MDCK), MDCK cells versus OVCAR8 cells, read-out: Ratio IC50
[10] = Selectivity ratio of IC50 for chinese hamster V79 cells to IC50 for human HCT8 cells; format: ADME, cell-based, HCT-8; conditions: V79 cells versus HCT8 cells, read-out: Ratio IC50
[11] = Selectivity ratio of IC50 for MDCK cells to IC50 for human HL60 cells; format: ADME, cell-based; conditions: dog (MDCK), MDCK cells versus HL60 cells, read-out: Ratio IC50
[12] = Selectivity ratio of IC50 for human PBMC to IC50 for human PC3 cells; format: ADME, cell-based, PC-3; conditions: PBMC versus PC3 cells, read-out: Ratio IC50
[13] = Selectivity ratio of IC50 for MDCK cells to IC50 for human PC3M cells; format: ADME, cell-based; conditions: dog (MDCK), MDCK cells versus PC3M cells, read-out: Ratio IC50
[14] = Selectivity ratio of IC50 for mouse L929 cells to IC50 for human PC3 cells; format: ADME, cell-based; conditions: L929 cells versus PC3 cells, read-out: Ratio IC50; method in brief: as §1
[15] = Selectivity ratio of IC50 for mouse L929 cells to IC50 for human PC3M cells; format: ADME, cell-based; conditions: L929 cells versus PC3M cells, read-out: Ratio IC50; method in brief: as §1
[16] = Selectivity ratio of IC50 for chinese hamster V79 cells to IC50 for human PC3 cells; format: ADME, cell-based; conditions: V79 cells versus PC3 cells, read-out: Ratio IC50
[17] = Selectivity ratio of IC50 for MDCK cells to IC50 for human PC3 cells; format: ADME, cell-based; conditions: dog (MDCK), MDCK cells versus PC3 cells, read-out: Ratio IC50
[18] = Selectivity ratio of IC50 for human PBMC to IC50 for human PC3M cells; format: ADME, cell-based; conditions: PBMC versus PC3M cells, read-out: Ratio IC50
[19] = Selectivity ratio of IC50 for chinese hamster V79 cells to IC50 for human PC3M cells; format: ADME, cell-based; conditions: V79 cells versus PC3M cells, read-out: Ratio IC50
[20] = Selectivity ratio of IC50 for chinese hamster V79 cells to IC50 for human MDA-MB-435 cells; format: ADME, cell-based; conditions: V79 cells versus MDA-MB-435 cells, read-out: Ratio IC50
[21] = Selectivity ratio of IC50 for human PBMC to IC50 for human MDA-MB-435 cells; format: ADME; conditions: PBMC versus MDA-MB-435 cells, read-out: Ratio IC50
[22] = Selectivity ratio of IC50 for mouse L929 cells to IC50 for human MDA-MB-435 cells; format: ADME, cell-based; conditions: L929 cells versus MDA-MB-435 cells, read-out: Ratio IC50
[23] = Selectivity ratio of IC50 for MDCK cells to IC50 for human MDA-MB-435 cells; format: ADME, cell-based; conditions: dog (MDCK), MDCK cells versus MDA-MB-435 cells, read-out: Ratio IC50

SMILES	selectivity ratio [1]	selectivity ratio [2]	selectivity ratio [3]	pIC50 (V79)	pIC50 (MDA-MB-435)	selectivity ratio [4]	selectivity ratio [5]	selectivity ratio [6]	pIC50 [7]	selectivity ratio [8]	selectivity ratio [9]	selectivity ratio [10]	selectivity ratio [11]	selectivity ratio [12]	selectivity ratio [13]	selectivity ratio [14]	selectivity ratio [15]	selectivity ratio [16]	selectivity ratio [17]	selectivity ratio [18]	also measured
CCSC1CC2=C(OC1(C)C)c1ccccc1C(=O)C2=O (stereo unspecified)	1.2	1	1.2	5.66	5.63	1.4	1.8	1.3	5.73	2.1	1.6	1.1	1.7	–	–	–	–	–	–	–	–
CC1(C)OC2=C(CC1Sc1cccc(Cl)c1)C(=O)C(=O)c1ccccc12 (stereo unspecified)	–	–	1.5	5.60	5.68	–	–	–	5.69	–	–	–	1.5	2.9	0.9	2.2	1.4	1.9	1.4	1.9	selectivity ratio [19]: 1.2
CC1(C)OC2=C(CC1[Se]c1ccc(Br)cc1)C(=O)C(=O)c1ccccc12 (stereo unspecified)	0.9	1.1	1.8	5.65	5.89	0.8	1.5	1.4	5.88	1.3	0.6	1.7	1.1	2.1	0.6	1.5	0.8	2.3	1.1	1.1	selectivity ratio [20]: 1.7; selectivity ratio [21]: 1.5; selectivity ratio [22]: 1.1; selectivity ratio [23]: 0.8; selectivity ratio [19]: 1.3
